{"source": "ChEMBL document CHEMBL5252546", "about": "“Salutaxel, a Conjugate of Docetaxel and a Muramyl Dipeptide (MDP) Analogue, Acts as Multifunctional Prodrug That Inhibits Tumor Growth and Metastasis” (J Med Chem, 2018)", "key": {"[1]": {"assay": "Prodrug conversion in mouse plasma implanted with mouse 4T1 cells assessed as Cmax of docetaxel at 4 mg/kg,iv measured upto 72 hrs", "format": "ADME, organism-based", "parameters": "dose 4 mg/kg, time < 72 hrs, route iv", "settings": "in vivo"}, "[2]": {"test_system": "OVCAR-3", "assay": "Antiproliferative activity against human OVCAR-3 cells assessed inhibition of cell growth incubated for 72 hrs by SRB assay", "format": "functional, cell-based", "settings": "OVCAR-3, 72 h"}, "[3]": {"test_system": "MDA-MB-468", "assay": "Antiproliferative activity against human MDA-MB-468 cells assessed inhibition of cell growth incubated for 72 hrs by SRB assay", "format": "functional, cell-based", "settings": "MDA-MB-468, 72 h"}, "[4]": {"assay": "Tmax in female rat at 4 mg/kg,iv measured upto 24 hrs", "format": "ADME, organism-based", "settings": "in vivo"}, "[5]": {"assay": "MRT (0 to infinity) in rat at 4 mg/kg,iv measured upto 24 hrs", "format": "ADME, organism-based", "settings": "in vivo"}, "[6]": {"assay": "AUC (0-infinity) in female Beagle dog at 1 mg/kg,iv measured upto 24 hrs", "format": "ADME, organism-based, Canis lupus familiaris", "parameters": "dose 1 mg/kg, time < 24 hrs, route iv", "settings": "in vivo", "procedure,_shortened": "(§1)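 Single iv dose: rats 2, 4 or 8 mg/kg by intravenous injection; Beagle dogs 1, 2 or 4 mg/kg by intravenous infusion. Plasma concentration–time data were analysed by sex and pooled. Reported parameters: Cmax, Tmax, AUC0−t, AUC0−∞, MRT0−∞, t1/2, CL, Vss, given as mean ± SD.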"}, "[7]": {"assay": "Half life in rat at 2 mg/kg,iv measured upto 24 hrs", "format": "ADME, organism-based", "settings": "in vivo"}, "[8]": {"assay": "Half life in male Beagle dog at 2 mg/kg,iv measured upto 24 hrs", "format": "ADME, organism-based, Canis lupus familiaris", "settings": "in vivo"}, "[9]": {"assay": "MRT (0 to infinity) in male Beagle dog at 2 mg/kg,iv measured upto 24 hrs", "format": "ADME, organism-based, Canis lupus familiaris", "settings": "in vivo"}, "[10]": {"assay": "Drug concentration in plasma of rat assessed as docetaxel concentration at 2 to 8 mg/kg,iv measured upto 24 hrs", "format": "ADME, organism-based", "settings": "in vivo, dose 2-8 mg/kg", "procedure,_shortened": "(§2)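 Rats were given a single iv injection at 2, 4 or 8 mg/kg. Plasma parent drug and released docetaxel were followed over time. Cmax, Tmax, AUC, MRT, t1/2, CL and Vss were reported for males, females and all animals combined.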"}, "[11]": {"assay": "Drug concentration in rat brain assessed as docetaxel concentration at 4 mg/kg,iv measured after 24 hrs", "format": "ADME, organism-based", "settings": "in vivo", "procedure,_shortened": "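Rats received 4 mg/kg iv. Parent drug and released docetaxel were assayed in tissues and plasma from the first sampling at 0.25 h to 24 h. The lower limit of quantitation was 200 ng/g.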"}, "[12]": {"assay": "Clearance in rat at 4 mg/kg,iv measured upto 24 hrs", "format": "ADME, organism-based", "settings": "in vivo", "procedure,_shortened": "as §2"}, "[13]": {"assay": "Clearance in rat at 2 mg/kg,iv measured upto 24 hrs", "format": "ADME, organism-based", "settings": "in vivo", "procedure,_shortened": "as §2"}, "[14]": {"assay": "Cmax in male Beagle dog at 1 mg/kg,iv measured upto 24 hrs", "format": "ADME, organism-based, Canis lupus familiaris", "parameters": "dose 1 mg/kg, time < 24 hrs, route iv", "settings": "in vivo", "procedure,_shortened": "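Beagle dogs were given a single iv infusion at 1, 2 or 4 mg/kg. Plasma parent drug and released docetaxel were followed over time. Cmax, Tmax, AUC, MRT, t1/2, CL and Vss were reported by sex and for all dogs combined.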"}, "[15]": {"assay": "Drug metabolism in rat bile assessed as metabolite docetaxel formation at 4 mg/kg,iv measured after 24 hrs", "format": "ADME, organism-based", "settings": "in vivo"}, "[16]": {"test_system": "MDA-MB-231", "assay": "Antiproliferative activity against human MDA-MB-231 cells assessed inhibition of cell growth incubated for 72 hrs by SRB assay", "format": "functional, cell-based", "settings": "MDA-MB-231, 72 h"}, "[17]": {"assay": "Volume of distribution at steady state in female Beagle dog at 1 mg/kg,iv measured upto 24 hrs", "format": "ADME, organism-based, Canis lupus familiaris", "settings": "in vivo, read-out: Vdss"}, "[18]": {"assay": "Prodrug conversion in mouse tumor implanted with mouse 4T1 cells assessed as Cmax of docetaxel at 4 mg/kg,iv measured upto 72 hrs", "format": "ADME, organism-based, Neoplasm", "parameters": "time < 72 hrs, dose 4 mg/kg, route iv", "settings": "in vivo"}, "[19]": {"assay": "AUC (0-infinity) in male rat at 2 mg/kg,iv measured upto 24 hrs", "format": "ADME, organism-based", "parameters": "dose 2 mg/kg, time < 24 hrs, route iv", "settings": "in vivo", "procedure,_shortened": "as §1"}, "[20]": {"test_system": "4T1", "assay": "Antitumor activity against mouse 4T1 cells xenografted with BALB/c mouse assessed as inhibition of tumor growth at 5 mg/kg,iv administrated once per week for 4 weeks", "format": "functional", "settings": "4T1, 672 h", "procedure,_shortened": "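4T1 cells injected into the mammary fat pad of BALB/c mice; iv saline vehicle or 5, 10 or 20 mg/kg once weekly for 4 weeks; body weight, tumour volume, tumour weight, lung metastatic nodule count and metastasis score recorded; n = 10, mean ± SEM, ANOVA and Student's t test.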"}, "[21]": {"assay": "Clearance in rat at 8 mg/kg,iv measured upto 24 hrs", "format": "ADME, organism-based", "settings": "in vivo", "procedure,_shortened": "as §2"}, "[22]": {"test_system": "4T1", "assay": "Antitumor activity against mouse 4T1 cells implanted in BALB/c mouse assessed as decrease in spleen MMP2 expression level at 5.7 mg/kg,iv administrated once per week for 4 weeks by western blot assay", "format": "functional, organism-based", "procedure,_shortened": "(§3)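 4T1 cells injected into mammary fat pads of BALB/c mice. Saline vehicle or test article given iv once weekly for 4 weeks. Spleen, lung and tumor lysates immunoblotted for MMP2/MMP9 with β-actin as loading control. Bands averaged over five mice per group, representative of two independent experiments.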"}, "[23]": {"test_system": "4T1", "assay": "Antitumor activity against mouse 4T1 cells implanted in BALB/c mouse assessed as decrease in serum IL-6 level at 5.7 mg/kg,iv administrated once per week for 4 weeks in presence of MDA-205 by ELISA", "format": "functional, organism-based"}, "[24]": {"test_system": "4T1", "assay": "Antitumor activity against mouse 4T1 cells implanted in BALB/c mouse assessed as decrease in tumor MMP2 expression level at 5.7 mg/kg,iv administrated once per week for 4 weeks by western blot assay", "format": "functional, organism-based", "procedure,_shortened": "as §3"}, "[25]": {"test_system": "4T1", "assay": "Antitumor activity against mouse 4T1 cells implanted in BALB/c mouse assessed as decrease in neutrophil in peripheral blood at 11.4 mg/kg,iv administrated qd for 2 days by blood smear staining microscopic analysis", "format": "functional, organism-based", "settings": "time 2.0 day", "procedure,_shortened": "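On day 19 after 4T1 implantation, mice were randomized into five groups and given iv vehicle or test article, plus ip C12-iE-DAP (50 μg/mouse) and MDP (100 μg/mouse), once daily for 2 days. Mice were killed 6 h later. Peripheral blood neutrophils/leukocytes were counted on stained blood smears at 1000×.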"}, "[26]": {"test_system": "4T1", "assay": "Antitumor activity against mouse 4T1 cells implanted in BALB/c mouse assessed as decrease in tumor MMP9 expression level at 5.7 mg/kg,iv administrated once per week for 4 weeks in presence of MDA-205 by western blot assay", "format": "functional, organism-based", "procedure,_shortened": "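Tumour-bearing BALB/c mice (4T1 cells into mammary fat pad) given iv saline vehicle or test agents once weekly for 4 weeks. Tumours excised and probed by western blot for MMP9, MMP2 and NOD1, β-actin as loading control. Bands averaged over five mice per group; representative of two independent experiments.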"}, "[27]": {"test_system": "4T1", "assay": "Antitumor activity against mouse 4T1 cells xenografted with BALB/c mouse assessed as inhibition of tumor growth at 5.7 mg/kg,iv in presence of compound 6 administrated once per week for 4 weeks", "format": "functional", "settings": "4T1, 672 h", "procedure,_shortened": "(§4)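 4T1 cells injected into mammary fat pads of BALB/c mice. Dosing iv once per week for 4 weeks, saline vehicle; single-agent arms were given alone or with the peptide component (5b or 6). Endpoints were body weight, tumour volume, tumour weight, lung metastatic nodule count and lung metastasis score. Mean ± SEM, n = 10; ANOVA and Student's t test.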"}, "[28]": {"test_system": "4T1", "assay": "Antitumor activity against mouse 4T1 cells implanted in BALB/c mouse assessed as decrease in lung MMP2 expression level at 5.7 mg/kg,iv administrated once per week for 4 weeks in presence of compound 5b by western blot assay", "format": "functional, organism-based", "procedure,_shortened": "as §3"}, "[29]": {"assay": "Toxicity in BALB/c mouse injected with mouse 4T1 cells assessed as body weight loss at 5.7 mg/kg,iv in presence of compound 6 administrated once per week for 4 weeks", "format": "organism-based", "settings": "in vivo, 672 h"}, "[30]": {"test_system": "4T1", "assay": "Antitumor activity against mouse 4T1 cells xenografted with BALB/c mouse assessed as reduction lung metastatic nodules at 5.7 mg/kg,iv in presence of compound 5b administrated once per week for 4 weeks", "format": "functional, organism-based", "procedure,_shortened": "as §4"}}, "note": "Calls of active or inactive are those of the source. The calls are words filed in the database; no cut-off is given here."}
{"smiles": "CC(=O)O[C@@]12CO[C@@H]1C[C@H](O)[C@@]1(C)C(=O)[C@H](O)C3=C(C)[C@@H](OC(=O)[C@H](OC(=O)CCC(=O)NCCCC[C@H](NC(=O)CC[C@@H](NC(=O)[C@H](C)NC(=O)/C=C/c4ccc(F)cc4Cl)C(N)=O)C(=O)O)[C@@H](NC(=O)OC(C)(C)C)c4ccccc4)C[C@@](O)([C@@H](OC(=O)c4ccccc4)[C@H]21)C3(C)C", "values": [{"measurement": "Cmax", "setting": "[1]", "result": 43.3, "unit": "µM"}, {"measurement": "IC50", "setting": "[2]", "result": 16.3, "unit": "nM"}, {"measurement": "IC50", "setting": "[3]", "result": 16.3, "unit": "nM"}, {"measurement": "Tmax", "setting": "[4]", "result": 4.98, "unit": "min"}, {"measurement": "MRT inf", "setting": "[5]", "result": 19.1, "unit": "min"}, {"measurement": "AUC(0-inf)", "setting": "[6]", "result": 1640, "unit": "ng·h/mL"}, {"measurement": "half-life", "setting": "[7]", "result": 7.8, "unit": "min"}, {"measurement": "half-life", "setting": "[8]", "result": 30.2, "unit": "min"}, {"measurement": "MRT inf", "setting": "[9]", "result": 13.1, "unit": "min"}, {"measurement": "Drug uptake", "setting": "[10]", "result": 0.79, "unit": "%"}, {"measurement": "Drug uptake", "setting": "[11]", "result": "Not Active"}, {"measurement": "clearance", "setting": "[12]", "result": 4.21, "unit": "mL/min/kg"}, {"measurement": "clearance", "setting": "[13]", "result": 6.66, "unit": "mL/min/kg"}, {"measurement": "Cmax", "setting": "[14]", "result": 3740, "unit": "ng/mL"}, {"measurement": "Drug metabolism", "setting": "[15]", "result": "Metabolite_Detected"}, {"measurement": "IC50", "setting": "[16]", "result": 16.3, "unit": "nM"}, {"measurement": "Vd", "setting": "[17]", "result": 0.204, "unit": "L/kg"}, {"measurement": "Cmax", "setting": "[18]", "result": 2.39, "unit": "µM"}, {"measurement": "AUC(0-inf)", "setting": "[19]", "result": 6120, "unit": "ng·h/mL"}, {"measurement": "inhibition in vivo at 5 mg/kg", "setting": "[20]", "result": 12, "unit": "%"}, {"measurement": "clearance", "setting": "[21]", "result": 2.97, "unit": "mL/min/kg"}]}
{"smiles": "CC(=O)O[C@@]12CO[C@@H]1C[C@H](O)[C@@]1(C)C(=O)[C@H](O)C3=C(C)[C@@H](OC(=O)[C@H](O)[C@@H](NC(=O)OC(C)(C)C)c4ccccc4)C[C@@](O)([C@@H](OC(=O)c4ccccc4)[C@H]21)C3(C)C", "note": "[DOCETAXEL ANHYDROUS]", "values": [{"measurement": "Activity", "setting": "[22]", "result": "inactive"}, {"measurement": "Activity", "setting": "[23]", "result": "Active"}, {"measurement": "Activity", "setting": "[24]", "result": "inactive"}, {"measurement": "Activity", "setting": "[25]", "result": "Active"}, {"measurement": "Activity", "setting": "[26]", "result": "inactive"}, {"measurement": "inhibition in vivo at 5.7 mg/kg", "setting": "[27]", "result": 15.4, "unit": "%"}, {"measurement": "Activity", "setting": "[28]", "result": "inactive"}, {"measurement": "Activity", "setting": "[29]", "result": "Non-Toxic"}, {"measurement": "Activity", "setting": "[30]", "result": "inactive"}]}
